Measured values: ChEMBL document CHEMBL1153346, “Structure-activity study of pentamidine analogues as antiprotozoal agents” (J Med Chem, 2009)
pIC50: −log10 of the molar value.

Columns and labels:
L6 = test: Cytotoxicity against rat L6 cells after 70 hrs by alamar blue assay; type: cell-based; conditions: L6, 70 h
Outline: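 L6 rat myoblasts, 4000 per well, in RPMI 1640 with 2 mM L-glutamine, HEPES, NaHCO₃ and 10% FBS. Exposed to serial dilutions (DMSO ≤1%) for 70 h at 37 °C in humidified 5% CO₂. Resazurin then added for 2-3 h; fluorescence read at ex 536/em 588 nm. IC50 from sigmoidal curves; two independent runs in duplicate.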

[1] = test system: Trypanosoma brucei rhodesiense; test: Antiprotozoal activity against Trypanosoma brucei rhodesiense STIB900 trypomastigotes after 70 hrs by alamar blue assay; type: functional, organism-based
Outline: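 Bloodstream forms, 2000 per well, in MEM with Earle's salts plus 0.2 mM 2-mercaptoethanol, 1 mM pyruvate, 0.5 mM hypoxanthine and 15% heat-inactivated horse serum. Exposed to serial dilutions (DMSO ≤1%) for 70 h at 37 °C in 5% CO₂. Resazurin then added for a further 2-6 h. IC50 from sigmoidal curves; two independent runs in duplicate.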

[2] = Selectivity index, ratio of IC50 for rat L6 cells to IC50 for Trypanosoma brucei rhodesiense STIB900 trypomastigotes; type: toxicity, cell-based; conditions: read-out: Ratio IC50
Outline: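 Ratio of L6 IC50 to STIB900 IC50. L6 cells: 4000/well in RPMI 1640 with 10% FBS, 70 h at 37 °C. Bloodstream forms: 2000/well in supplemented MEM with 15% horse serum, 70 h at 37 °C. Both read by Alamar blue fluorescence; IC50s from sigmoidal curves, two independent runs in duplicate.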

Plasmodium falciparum = test: Antiprotozoal activity after 48 hrs against chloroquine-resistant Plasmodium falciparum K1 infected erythrocytes by [3H]hypoxanthine uptake; type: functional, organism-based
Outline: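 Erythrocytic stages in infected human red cells (hematocrit 1.25%, parasitemia 0.3%) in supplemented RPMI 1640 with Albumax II. Serial dilutions incubated at 37 °C in 93% N2/4% CO2/3% O2. [3H]-hypoxanthine (0.5 µCi/well) added at 48 h, then 24 h more. Incorporation counted by scintillation. IC50 from sigmoidal curves; two independent runs in duplicate.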

[3] = Selectivity index, ratio of IC50 for rat L6 cells to IC50 for chloroquine-resistant Plasmodium falciparum K1; type: toxicity, cell-based; conditions: read-out: Ratio IC50
Outline: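 Ratio of L6 IC50 to K1 IC50. L6 cells: Alamar blue assay after 70 h, 37 °C. K1: [3H]-hypoxanthine incorporation in infected red cells over 48 + 24 h at 37 °C under low O2. IC50s from sigmoidal curves, two independent runs in duplicate.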

Leishmania donovani = test: Antiprotozoal activity against Leishmania donovani MHOM/SD/62/1S-CL2D axenic amastigotes after 72 hrs; type: functional, organism-based
Outline: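 L. donovani axenic amastigotes, adapted from promastigotes and grown in amastigote medium at 37 °C. 6 × 10⁴ parasites per well with 2-fold compound dilutions (DMSO ≤1%), incubated 72 h at 37 °C in humidified 5% CO₂. Growth read by tetrazolium (CellTiter) absorbance at 490 nm. IC50 from a four-parameter dose-response fit. Average of duplicate determinations.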

[4] = Selectivity index, ratio of IC50 for rat L6 cells to IC50 for Leishmania donovani MHOM/SD/62/1S-CL2D axenic amastigotes; type: toxicity, cell-based; conditions: read-out: Ratio IC50
Outline: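 Amastigotes: 6 × 10⁴ parasites/well with 2-fold dilutions, 72 h at 37 °C in 5% CO2. Growth read by tetrazolium CellTiter absorbance at 490 nm; IC50 from a four-parameter dose-response fit.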

Structure (SMILES)	pIC50 (L6)	pIC50 [1]	selectivity ratio [2]	pIC50 (Plasmodium falciparum)	selectivity ratio [3]	pIC50 (Leishmania donovani)	selectivity ratio [4]
CCOC(=O)c1cc(C(=N)N)ccc1OCCCCCOc1ccc(C(=N)N)cc1C(N)=O	< 3.78	7.96	> 15000	7.85	> 11800	4.28	> 3
CC(=N)Nc1ccc(OCCCCCOc2ccc(NC(C)=N)cc2)cc1	< 3.69	5.52	> 66	7.32	> 4210	< 4.00	
CC(C)NC(=N)c1ccc(OCCCCCOc2ccc(C(=N)NC(C)C)cc2C(=O)O)c(C(=O)O)c1	< 3.84	< 4.80		< 5.80		< 3.70	
c1cc(OCCCCCOc2cccc(C3=NCCN3)c2)cc(C2=NCCN2)c1	4.00	5.83	67	7.62	4170	4.65	4
CN1CCN=C1c1ccc(OCCCCCOc2ccc(C3=NCCN3C)cc2)cc1	< 3.75	< 4.71		5.78	> 107	< 4.00	2
c1cc(OCCCCOc2cccc(C3=NCCN3)c2)cc(C2=NCCN2)c1	< 3.73	5.71	> 95	6.97	> 1730	4.40	> 5
c1cc(OCCCCCCOc2cccc(C3=NCCN3)c2)cc(C2=NCCN2)c1	4.00	6.06	113	7.70	4950	4.66	5
N=C(N)c1ccc(OCCCCCOc2ccc(/C(N)=N\O)cc2)cc1	4.94	6.54	40	6.63	50	4.25	< 1
CC(C)NC(=N)c1cccc(OCCCCCOc2cccc(C(=N)NC(C)C)c2)c1	< 3.76	6.38	> 421	8.40	> 43800	4.81	> 11
N=C(N)c1ccc(OCCCCCOc2ccc(C(=N)N)c(O)c2)cc1O	< 3.71	5.10	> 24	5.89	> 151	< 4.00	
N=C(N)c1ccc(S(=O)(=O)CCCCCS(=O)(=O)c2ccc(C(=N)N)cc2)cc1	< 3.76	4.55	> 6	7.01	> 1780	< 4.00	2
c1cc(OCCCOc2cccc(C3=NCCN3)c2)cc(C2=NCCN2)c1	4.36	5.37	10	5.27	8	4.51	1
CCOC(=O)c1cc(C(=N)N)ccc1OCCCCCOc1ccc(C(=N)N)cc1C(=O)OCC	< 3.82	4.92	> 13	7.68	> 7240	< 4.30	
C[C@@H]1CC[C@H]2[C@@H](C)C(=O)O[C@@H]3O[C@@]4(C)CC[C@@H]1[C@]32OO4 [ARTEMISININ]					75000		
Fc1cc(OCCCCCOc2ccc(C3=NCCN3)c(F)c2)ccc1C1=NCCN1	4.63	5.35	5	6.26	43	4.28	0.4
Nc1cc(C2=NCCN2)ccc1OCCCOc1ccc(C2=NCCN2)cc1N	< 3.78	6.09	> 205	7.15	> 2390		
CNC(=N)c1ccc(OCCCOc2ccc(C(=N)NC)cc2OC)c(OC)c1	3.75	7.24	3100	6.19	276	4.60	7

Structure (SMILES)	pIC50 (L6)	pIC50 [1]	selectivity ratio [2]	pIC50 (Plasmodium falciparum)	selectivity ratio [3]	pIC50 (Leishmania donovani)	selectivity ratio [4]
Oc1cc(OCCCCCOc2ccc(C3=NCCN3)c(O)c2)ccc1C1=NCCN1	< 3.77	5.43	> 46	7.01	> 1720	< 4.00	2
c1cc(-c2nnn[nH]2)ccc1OCCCCCOc1ccc(-c2nnn[nH]2)cc1	< 3.64	< 3.64		5.08	> 28	< 4.00	2
O=C(O)c1cc(C2=NCCN2)ccc1OCCCCCOc1ccc(C2=NCCN2)cc1C(=O)O	< 3.82	< 4.77		< 5.77		< 3.70	
N=C(N)c1ccc(OCCCOc2ccc(C(=N)N)cc2[N+](=O)[O-])c([N+](=O)[O-])c1	4.64	6.73	121	7.46	651	4.51	0.7
CC(C)NC(=N)c1cccc(OCCCCCCOc2cccc(C(=N)NC(C)C)c2)c1	3.97	6.59	415	8.22	17800	4.94	9
CC(C)NC(=N)c1ccc(OCCCCCOc2ccc(C(=N)NC(C)C)c(O)c2)cc1O	< 3.81	4.83	> 11	6.24	> 269	< 4.00	2
CC(C)NC(=N)c1cccc(OCCCCOc2cccc(C(=N)NC(C)C)c2)c1	< 3.77	6.21	> 276	7.89	> 13200	4.71	> 9
CC(C)NC(=N)c1ccc(OCCCCCOc2ccc(C(=N)NC(C)C)c(F)c2)cc1F	3.88	6.59	506	8.15	18700	4.82	9
CC(C)NC(=N)c1cccc(OCCCOc2cccc(C(=N)NC(C)C)c2)c1	< 3.74	6.27	> 337	7.74	> 10200	4.79	> 11
N=C(N)c1ccc(OCCCCCOc2ccc(N)cc2)cc1	3.92	5.88	91	5.65	54	< 4.00	1
N/N=C(\N)c1ccc(OCCCCCOc2ccc(/C(N)=N/N)cc2)cc1	3.86	5.01	14	5.85	99	3.90	1
N=C(N)c1ccc(OCCCCCOc2ccc(C(=N)N)cc2C(=O)O)c(C(=O)O)c1	< 3.78	< 4.74		4.14	2		
N=C(N)c1ccc(OCCCCOc2ccc(C(=N)N)cc2[N+](=O)[O-])c([N+](=O)[O-])c1	4.37	6.74	236	7.74	2380	4.82	3
CCOC(=O)c1cc(C2=NCCN2)ccc1OCCCCCOc1ccc(C2=NCCN2)cc1C(=O)OCC	< 3.86	< 4.82		7.57	> 5110	4.87	> 10
N=C(N)c1ccc(OCCCOc2ccc(C(=O)O)cc2)cc1	3.78	< 3.59	< 0.6	< 5.55	< 60	< 4.00	< 2
N=C(N)c1ccc(OCCCCCOc2ccc(C(=N)N)cc2[N+](=O)[O-])c([N+](=O)[O-])c1	4.43	7.01	381	7.62	1550	4.94	3
